Experimental data collected from several papers.
Protocols differ between the studies behind these lines.
Target: Tyrosine-protein kinase receptor TYRO3 (TYRO3, Homo sapiens, UniProt Q06418)
One construct used (Q06418 41-890): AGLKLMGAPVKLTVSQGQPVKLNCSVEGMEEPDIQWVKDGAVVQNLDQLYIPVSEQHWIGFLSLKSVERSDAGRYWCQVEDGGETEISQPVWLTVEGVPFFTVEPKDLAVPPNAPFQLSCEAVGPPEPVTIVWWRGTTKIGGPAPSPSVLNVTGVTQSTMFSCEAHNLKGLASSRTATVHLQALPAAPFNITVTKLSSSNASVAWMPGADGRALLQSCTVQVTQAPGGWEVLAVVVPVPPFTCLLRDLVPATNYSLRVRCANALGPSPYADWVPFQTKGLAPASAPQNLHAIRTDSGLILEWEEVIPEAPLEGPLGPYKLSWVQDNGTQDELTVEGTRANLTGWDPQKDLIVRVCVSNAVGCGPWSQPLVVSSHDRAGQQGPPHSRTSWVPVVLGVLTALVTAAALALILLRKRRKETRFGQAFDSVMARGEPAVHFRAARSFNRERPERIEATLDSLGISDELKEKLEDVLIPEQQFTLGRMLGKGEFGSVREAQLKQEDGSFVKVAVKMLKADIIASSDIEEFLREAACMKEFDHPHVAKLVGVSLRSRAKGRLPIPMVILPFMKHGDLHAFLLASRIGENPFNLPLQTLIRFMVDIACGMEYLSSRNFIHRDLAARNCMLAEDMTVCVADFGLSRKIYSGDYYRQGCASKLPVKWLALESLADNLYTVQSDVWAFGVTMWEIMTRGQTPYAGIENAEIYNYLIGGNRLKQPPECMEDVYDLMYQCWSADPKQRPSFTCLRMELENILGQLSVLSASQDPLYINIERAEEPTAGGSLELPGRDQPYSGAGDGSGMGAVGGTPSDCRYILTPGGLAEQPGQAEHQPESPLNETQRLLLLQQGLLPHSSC

Cn1nc(C(=O)NCc2ccc(C(=O)O)cc2)cc1-c1ccc2[nH]ccc2c1 — remaining binding (cell-free assay, competition with immobilised ligand; 0.1 µM): 100%
O=C(NCCCN1CCOCC1)c1ccc(Nc2nccc(-c3cc4ccccc4s3)n2)cc1 — remaining binding (binding, competition with immobilised ligand; 1 µM): 90%
COc1cnc(Nc2cccc(S(N)(=O)=O)c2)nc1N1CCN(c2ccccc2)C(=O)C1 — remaining binding (binding, competition with immobilised ligand; 1 µM): 100%
FC(F)(F)Oc1cccc(-c2cnc3ccc(-c4ccncc4)nn23)c1 — remaining binding (cell-free assay, competition with immobilised ligand; 5 µM): 83%
CN(C)c1nccc(-c2cnc3ncccn23)n1 — remaining binding (binding; 1 µM): 100%
O=C(c1ccc(Nc2nccc(-c3cc4ccccc4s3)n2)cc1)N1CCC(N2CCCC2)CC1 — remaining binding (binding, competition with immobilised ligand; 1 µM): 95%
COc1ccnn2ncc(-c3ccnc(N(C)C)n3)c12 — remaining binding (binding; 1 µM): 100%
C[C@@H](c1cccc(C#N)c1)n1cc(Cl)cc(C(N)=O)c1=N — remaining binding (cell-free assay, competition with immobilised ligand; 1 µM): 68%
Cc1cnn2ncc(-c3ccnc(N(C)C)n3)c2c1 — remaining binding (binding; 1 µM): 100%
c1cncc(-c2cccc(Nc3nccc(NC4CCCCC4)n3)c2)c1 — remaining binding (binding, competition with immobilised ligand; 10 µM): 9.3%
CNCc1ccccc1-c1csc([C@H](C)Nc2nc(C)nc3cc(OC)c(OC)cc23)c1 — remaining binding (cell-free assay, competition with immobilised ligand; 1 µM): 100%
O=C(NCC1CCOCC1)c1n[nH]cc1NC(=O)c1c(F)cccc1F — remaining binding (binding, competition with immobilised ligand; 1 µM): 99%
CN(CCCC(F)(F)F)c1nccc(-c2cnn3ncccc23)n1 — remaining binding (binding; 1 µM): 93%
O=C(c1ccc(Nc2ncc(Cl)c(-c3cc4ccccc4s3)n2)cc1)N1CCC(N2CCCC2)CC1 — remaining binding (binding, competition with immobilised ligand; 1 µM): 44%
CCC(=N\O)/C(C)=C/c1ccc(F)cc1 — remaining binding (cell-free assay, competition with immobilised ligand; 1 µM): 100%
N[C@@H]1CCN(c2nccc(-c3cnn4ncccc34)n2)C1 — remaining binding (binding; 1 µM): 100%
NS(=O)(=O)c1cc(NC(=O)C2(c3ccccc3Cl)CC2)ccc1Oc1cccc(Cl)c1 — remaining binding (cell-free assay, competition with immobilised ligand; 1 µM): 100%
C[C@@H](c1ccc(-n2cnc3c(N)ncnc32)cc1)N1CCc2nn(C)c(Cc3ccccc3)c2C1=O — remaining binding (binding, competition with immobilised ligand; 0.1 µM): 100%
CS(=O)(=O)NCC[C@H](NC(=O)c1cncc2c1cnn2-c1ccc(F)cc1)c1ccnc(S(C)(=O)=O)c1 — remaining binding (cell-free assay, competition with immobilised ligand; 1 µM): 94%
CN(C)c1ncc(F)c(-c2cnn3ncccc23)n1 — remaining binding (binding; 1 µM): 75%
CNC(=O)c1ccc(Nc2ncc(C(F)(F)F)c(NCc3nccnc3N(C)S(C)(=O)=O)n2)cc1 — remaining binding (cell-free assay, competition with immobilised ligand; 0.1 µM): 100%
C[C@@H]1CCN(c2nccc(-c3cnn4ncccc34)n2)C1 — remaining binding (binding; 1 µM): 100%
